Published values collected from several papers.
Lines come from different studies, so protocols differ.
Cell line: MDA-MB-231
Effect on: cell growth or viability

| SMILES | method | tested at | time | measurement | value |
| --- | --- | --- | --- | --- | --- |
| C=CC(=O)c1cccnc1Nc1cc(C(F)(F)F)ccc1OCc1ccccc1 | SRB | – | 48 h | GI50 | 18.3 µM |
| O=C(/C=C/c1ccc(F)cc1)Nc1cc(-c2ccnc(N3CCC(O)CC3)c2)ccn1 | MTT | 5 µM | – | inhibition | 63% |
| Cc1c(Cc2ccccc2)c(=O)oc2c(C)c(OCC(=O)NN=Cc3ccco3)ccc12 | MTT | 31.25 µg/mL | – | viability | 15.3% |
| COc1cc2c3c(n(CCCn4ccnc4)c(=O)c2cc1OC)-c1nc2c(cc1C3=O)OCO2 | MTS | – | 72 h | IC50 | 1.51 µM |
| Cn1cc(-n2cnc3c(NCc4nc5cc(Cl)c(Cl)cc5[nH]4)nc(N4CCOCC4)nc32)cn1 | – | – | 5 days | EC50 | 0.0324 µM |
| Cc1cc(NC(=O)C=Cc2ccccc2)cc(-c2ccnc(N3CCOCC3)c2)c1 | MTT | 5 µM | – | inhibition | 17.7% |
| C=CCNC(=S)NNC(=O)COc1ccc2c(C)c(CC)c(=O)oc2c1C | MTT | 250 µg/mL | – | viability | 5.87% |
| COc1ccccc1CNC[C@@](C)(O)[C@@H]1CC[C@@H](C)C[C@H]1OCc1ccccc1 | MTT | 30 µM | 72 h | inhibition | 87.6% |
| CCc1c(C)c2ccc(OCc3nnc(S)n3N)c(C)c2oc1=O | MTT | 1000 µg/mL | – | viability | 5.38% |
| C[C@@H]1CC[C@@H]([C@@](O)(CNCc2ccccc2)COCc2ccc(F)cc2)[C@H](OCc2ccc(F)cc2)C1 | MTT | 10 µM | 72 h | inhibition | 97.9% |
| Cc1cc(NC(=O)C=Cc2ccccc2)cc(-c2ccnc(N3CCC(O)CC3)c2)c1 | MTT | 5 µM | – | inhibition | 55% |
| CCNC(=S)NNC(=O)COc1ccc2c(C)c(CC)c(=O)oc2c1C | MTT | 500 µg/mL | – | viability | 9.96% |
| C[C@@H]1CC[C@@H]([C@](C)(O)CNCc2cccc(F)c2)[C@H](OCc2ccccc2)C1 | MTT | 10 µM | 72 h | inhibition | 41.5% |
| Cc1c(Cc2ccccc2)c(=O)oc2c(C)c(OCC(=O)NN=Cc3ccc(Cl)cc3)ccc12 | MTT | 1000 µg/mL | – | viability | 17.1% |
| C=C(COCc1ccc(F)cc1)[C@@H]1CC[C@@H](C)C[C@H]1OCc1ccc(F)cc1 | MTT | 30 µM | 72 h | inhibition | 25% |
| O=C(NO)c1ccc(CNc2ccc(NC3=C(Cl)C(=O)c4cccnc4C3=O)cc2)cc1-c1ccccc1 | MTT | – | 48 h | IC50 | 2.5 µM |
| C[C@@H]1CC[C@@H]([C@](C)(O)CNCc2ccccc2)[C@H](OCc2ccccc2)C1 | MTT | 10 µM | 72 h | inhibition | 76.8% |
| Cc1c(Cc2ccccc2)c(=O)oc2c(C)c(OCC(=O)NN=Cc3ccc([N+](=O)[O-])cc3)ccc12 | MTT | 500 µg/mL | – | viability | 14.4% |
| COc1cccc(CNC[C@@](C)(O)[C@@H]2CC[C@@H](C)C[C@H]2OCc2ccccc2)c1 | MTT | 10 µM | 72 h | inhibition | 36% |
| O=C(C=Cc1ccccc1)Nc1cc(-c2ccnc(N3CCOCC3)c2)ccn1 | MTT | 5 µM | – | inhibition | 78.3% |
